Experimental data published in ChEMBL document CHEMBL2321648, “Structure-based discovery of pyrazolobenzothiazine derivatives as inhibitors of hepatitis C virus replication” (J Med Chem, 2013).

Assays:
Hepatitis C virus [1] = assay: Inhibition of N-terminal His-tagged recombinant Hepatitis C virus subtype 1b NS5B Cdelta21 RNA dependent RNA polymerase expressed in Escherichia coli at 50 uM by liquid scintillation counting analysis
Procedure, shortened: (§1)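 N-His-tagged NS5BCΔ21 (NIH1b), purified from E. coli DH5α on Ni-NTA, 100 ng per reaction. Reaction stopped with cold TCA/pyrophosphate, products filter-precipitated and scintillation-counted. Compound tested at 50 µM, activity relative to DMSO control.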

Hepatitis C virus [2] = assay: Antiviral activity against Hepatitis C virus subtype 1b infected in human HuH5.2 cells assessed as inhibition of virus-induced cytopathic effect; format: functional, organism-based, Hepacivirus hominis; details: genotype 1b, Huh-5-2
Procedure, shortened: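 Eight-step 1:2 dilution series, 72 h at 37 °C. Cells lysed and luciferase luminescence read, expressed as % of untreated controls. EC50 taken from the dose-response curve, means ± SD of at least three independent experiments.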

Hepatitis C virus [3] = assay: Inhibition of N-terminal His-tagged recombinant Hepatitis C virus subtype 1b N-terminal His-tagged expressed in Escherichia coli at 50 uM by liquid scintillation counting analysis relative to control; procedure, shortened: as §1
[4] = Cytotoxicity against human HuH5.2 cells by MTS assay; format: cell-based, Huh-5-2
Hepatitis C virus [5] = assay: Inhibition of N-terminal His-tagged recombinant Hepatitis C virus subtype 1b N-terminal His-tagged expressed in Escherichia coli at non-toxic concentration by liquid scintillation counting analysis relative to control
Procedure, shortened: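 Recombinant NS5B genotype 1b (NIH1b) was His-tagged, C-terminally truncated by 21 residues, expressed in E. coli DH5α and purified on Ni-NTA. Products were TCA-precipitated on filters and counted by scintillation relative to the DMSO control. Compounds were screened at 50 µM.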

Hepatitis C virus [6] = assay: Antiviral activity against Hepatitis C virus subtype 1b infected in human Huh-9-13 cells assessed as inhibition of virus-induced cytopathic effect; format: functional, organism-based, Hepacivirus hominis; details: genotype 1b
[7] = Selectivity index, ratio of CC50 for human HuH5.2 cells to EC50 for Hepatitis C virus subtype 1b; format: toxicity; details: read-out: Ratio CC50/EC50
Procedure, shortened: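 Ratio of CC50 (MTS, 72 h) to EC50 (luciferase replicon read-out), both measured in parallel in Huh 5-2 replicon cells.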

Hepatitis C virus [8] = assay: Binding affinity to Hepatitis C virus (isolate Con1) NS5B […] by surface plasmon resonance analysis; parameters: species or system Hepacivirus hominis
Hepatitis C virus [9] = assay: Inhibition of N-terminal His-tagged recombinant Hepatitis C virus subtype 1b NS5B Cdelta21 RNA dependent RNA polymerase expressed in Escherichia coli by liquid scintillation counting analysis
Procedure, shortened: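 Dose-response with 8–12 concentrations, in duplicate in two independent experiments. IC50 obtained by nonlinear regression, means ± SD.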

Row | SMILES | inhibition at 50 µM (Hepatitis C virus [1]) [%] | EC50 (Hepatitis C virus [2]) [µM] | inhibition at 50 µM (Hepatitis C virus [3]) [%] | other results
1 | CN1c2c(C(=O)Oc3ccc(NS(C)(=O)=O)cc3)nn(-c3cccc(F)c3)c2-c2ccccc2S1(=O)=O | 21.4 | 88 | 21 | 
2 | CN1c2c(C(=O)Nc3ccc(N)cc3)nn(-c3cccc(F)c3)c2-c2ccccc2S1(=O)=O | 31.5 | 19 | 31.5 | 
3 | CS(=O)(=O)Nc1ccc(NC(=O)c2nn(-c3ccccc3)c3c2NS(=O)(=O)c2ccccc2-3)cc1 |  | 14 |  | CC50 [4]: > 239 µM
4 | CN1c2c(C(=O)Nc3ccc(NS(C)(=O)=O)cc3)nn(-c3cccc(N)c3)c2-c2ccccc2S1(=O)=O | 45.8 | 9.2 | 45.8 | 
5 | CN1c2c(C(=O)Nc3ccc(NS(C)(=O)=O)cc3)nn(-c3ccc(N)cc3)c2-c2ccccc2S1(=O)=O |  | 12 |  | 
6 | COC(=O)c1nn(-c2cccc(F)c2)c2c1N(C)S(=O)(=O)c1ccccc1-2 | 10.6 | 172 | 11 | inhibition (INH) (Hepatitis C virus [5]): 40%
7 | CN1c2c(C(=O)Nc3ccc(NS(C)(=O)=O)cc3)nn(-c3ccccc3F)c2-c2ccccc2S1(=O)=O |  | 6.4 |  | 
8 | CN1c2c(C(=O)Nc3ccc(NS(C)(=O)=O)cc3)nn(-c3ccc(F)cc3)c2-c2ccccc2S1(=O)=O |  | 23 |  | 
9 | CN1c2c(C(=O)Nc3ccc(NS(C)(=O)=O)cc3)nn(-c3cccc(F)c3)c2-c2ccccc2S1(=O)=O |  | 7.5 |  | EC50 (Hepatitis C virus [6]): 3.6 µM
10 | CS(=O)(=O)Nc1ccc(NC(=O)c2nn(-c3cccc([N+](=O)[O-])c3)c3c2NS(=O)(=O)c2ccccc2-3)cc1 | 33.7 | > 220 |  | selectivity ratio [7]: ≥ 1; CC50 [4]: > 220 µM; EC90 (Hepatitis C virus [2]): > 220 µM; Kd (Hepatitis C virus [8]): 14 µM
11 | CN1c2c(C(=O)Nc3ccc(NS(C)(=O)=O)cc3)nn(-c3ccccc3N)c2-c2ccccc2S1(=O)=O |  | 26 |  | 
12 | CS(=O)(=O)Nc1ccc(NC(=O)c2nn(-c3ccc([N+](=O)[O-])cc3)c3c2NS(=O)(=O)c2ccccc2-3)cc1 |  | 7.9 |  | IC50 (Hepatitis C virus [9]): 7.7 µM
13 | CS(=O)(=O)Nc1ccc(NC(=O)c2nn(-c3ccccc3[N+](=O)[O-])c3c2NS(=O)(=O)c2ccccc2-3)cc1 |  | 17.8 |  | CC50 [4]: > 220 µM
